The source made the active and inactive calls. The rule behind the calls is not given here.
Columns and labels:
Sialidase [1] = target: T1, Sialidase (Clostridium perfringens, UniProt P10481); assay: Noncompetitive inhibition of Clostridium perfringens neuraminidase
T1 sequence (P10481 whole entry): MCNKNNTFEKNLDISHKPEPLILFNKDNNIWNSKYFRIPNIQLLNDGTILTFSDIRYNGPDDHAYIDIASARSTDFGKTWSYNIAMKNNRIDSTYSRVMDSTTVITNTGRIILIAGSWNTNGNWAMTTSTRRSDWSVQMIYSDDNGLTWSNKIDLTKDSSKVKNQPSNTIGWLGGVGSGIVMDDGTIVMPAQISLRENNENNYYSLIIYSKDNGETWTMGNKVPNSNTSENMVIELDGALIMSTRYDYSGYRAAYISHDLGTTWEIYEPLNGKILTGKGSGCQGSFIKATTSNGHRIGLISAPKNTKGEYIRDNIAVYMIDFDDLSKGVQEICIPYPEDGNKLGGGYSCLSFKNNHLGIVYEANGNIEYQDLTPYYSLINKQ
Method in brief: (§1)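 Kinetics run in acetate-buffer 4-MU-NANA fluorometric assay without stop solution, product read immediately at ex 360/em 440 nm across substrate and inhibitor concentrations. Mode assigned from Lineweaver–Burk and Dixon plots; Ki from x-axis intersection of lines.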

[2] = target: T2, Sialidase (Clostridium perfringens) (UniProt P10481); assay: Reversible inhibition of Clostridium perfringens neuraminidase at 0.1 times IC50 pre-incubated for 15 mins by spectrofluorimetry
T2 sequence (whole entry): T1 sequence (P10481 whole entry)
Method in brief: (§2)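 Reversibility by jump dilution: enzyme pre-incubated 15 min with compound at 100-fold assay enzyme level (0.125 U/mL), then diluted 1/100 into acetate buffer with substrate. Progress curves of fluorescence over 30 min compared with enzyme pre-incubated and diluted without compound.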

[3] = target: T2, Sialidase (Clostridium perfringens); assay: Inhibition of Clostridium perfringens neuraminidase at 10 times IC50 by spectrofluorimetry; method in brief: as §2
[4] = target: T2, Sialidase (Clostridium perfringens); assay: Noncompetitive inhibition of Clostridium perfringens neuraminidase by Lineweaver-Burke plot analysis
Sialidase [5] = target: Sialidase (Vibrio cholerae serotype O1 (strain ATCC 39315 / El Tor Inaba N16961), UniProt P0C6E9); assay: (§3) Inhibition of Vibrio cholerae neuraminidase assessed as inhibition of 4-MU-NANA hydrolysis after 30 mins by spectrofluorimetry
Method in brief: (§4)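 V. cholerae enzyme (8.3 U) with compound in 50 mM MES, 6 mM CaCl2, pH 5.6, pre-incubated 30 min at 37 °C with shaking. 4-MU-NANA added at 25 µM final, 30 min at 37 °C, then quenched with 0.25 M glycine pH 10.0. Read at ex 360/em 440 nm, blank-corrected, expressed as % of no-inhibitor control, at least triplicate.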

[6] = target: Sialidase (Vibrio cholerae serotype O1 (strain ATCC 39315 / El Tor Inaba N16961)) (UniProt P0C6E9); assay: as §3; method in brief: as §4
[7] = target: T2, Sialidase (Clostridium perfringens); assay: (§5) Inhibition of Clostridium perfringens neuraminidase assessed as inhibition of 4-MU-NANA hydrolysis after 10 mins by spectrofluorimetry
Method in brief: (§6)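 Enzyme at 0.05 U/mL in 0.04 M sodium acetate pH 5.0 with compound (DMSO stock diluted in buffer) and 4-MU-NANA (1 mM stock); 10 min at 37 °C. Stopped with 0.1 M glycine–NaOH pH 10.4; 4-methylumbelliferone read at ex 360/em 440 nm. IC50 from regression, mean ± SD of three replicates.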

Sialidase [8] = target: T1, Sialidase; assay: as §5; method in brief: as §6
[9] = target: T2, Sialidase (Clostridium perfringens); assay: Reversible inhibition of Clostridium perfringens neuraminidase at 10 times IC50 pre-incubated for 15 mins by spectrofluorimetry; method in brief: as §2
[10] = target: T2, Sialidase (Clostridium perfringens); assay: Inhibition of Clostridium perfringens neuraminidase at 0.1 times IC50 by spectrofluorimetry; method in brief: as §2
[11] = target: T2, Sialidase (Clostridium perfringens); assay: Noncompetitive inhibition of Clostridium perfringens neuraminidase by Dixon plot analysis
Method in brief: (§7)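 Dixon plots of 1/v against [I] at each substrate concentration, rates from unquenched fluorometric 4-MU-NANA hydrolysis (ex 360/em 440 nm); Ki read from the x-axis value where lines intersect.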

Vibrio cholerae [12] = assay: Antibacterial activity against Vibrio cholerae 16961 infected in human HeLa cells assessed as inhibition of bacterial adherence to host cell at 3 to 10 ug/ml pre-incubated for 1 hr before infection measured after 30 mins of infection by Giemsa staining; format: functional, organism-based
Vibrio cholerae [13] = assay: Antibacterial activity against Vibrio cholerae 16961 at 3 to 10 ug/ml after 24 hrs; format: functional, organism-based
Sialidase [14] = target: T1, Sialidase; assay: Competitive inhibition of Clostridium perfringens neuraminidase; method in brief: as §1
[15] = target: T2, Sialidase (Clostridium perfringens); assay: Competitive inhibition of Clostridium perfringens neuraminidase by Lineweaver-Burke plot analysis
[16] = target: T2, Sialidase (Clostridium perfringens); assay: Competitive inhibition of Clostridium perfringens neuraminidase by Dixon plot analysis; method in brief: as §7
[17] = target: T2, Sialidase (Clostridium perfringens); details: 20 ug/mL
[18] = target: Sialidase (Vibrio cholerae serotype O1 (strain ATCC 39315 / El Tor Inaba N16961)) (UniProt P0C6E9); assay: Inhibition of Vibrio cholerae neuraminidase assessed as inhibition of 4-MU-NANA hydrolysis at 30 ug/mL after 10 mins by spectrofluorimetry

Sialidase (Vibrio cholerae serotype O1 (strain ATCC 39315 / El Tor Inaba N16961)), sequence (P0C6E9 whole entry, one chain of several): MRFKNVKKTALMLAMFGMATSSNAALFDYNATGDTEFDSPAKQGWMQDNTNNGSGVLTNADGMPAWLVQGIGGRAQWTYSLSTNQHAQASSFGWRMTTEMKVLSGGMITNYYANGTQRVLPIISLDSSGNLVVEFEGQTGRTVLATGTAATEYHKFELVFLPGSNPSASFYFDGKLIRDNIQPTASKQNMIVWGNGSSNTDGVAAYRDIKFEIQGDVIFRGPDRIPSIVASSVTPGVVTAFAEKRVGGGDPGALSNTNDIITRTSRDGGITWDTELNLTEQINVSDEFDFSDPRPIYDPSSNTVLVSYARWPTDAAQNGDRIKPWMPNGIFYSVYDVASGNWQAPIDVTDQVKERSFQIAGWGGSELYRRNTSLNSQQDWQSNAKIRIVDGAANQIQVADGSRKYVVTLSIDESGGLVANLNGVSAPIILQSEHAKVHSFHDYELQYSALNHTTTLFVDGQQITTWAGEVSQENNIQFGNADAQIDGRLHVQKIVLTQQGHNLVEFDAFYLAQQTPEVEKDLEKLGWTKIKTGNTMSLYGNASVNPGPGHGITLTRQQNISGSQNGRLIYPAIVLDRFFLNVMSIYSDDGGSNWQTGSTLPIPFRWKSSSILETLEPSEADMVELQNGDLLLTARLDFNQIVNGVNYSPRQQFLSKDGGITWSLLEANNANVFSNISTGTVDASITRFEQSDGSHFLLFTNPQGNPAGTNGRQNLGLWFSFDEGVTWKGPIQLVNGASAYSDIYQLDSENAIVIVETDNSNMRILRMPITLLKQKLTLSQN
Sialidase (Vibrio cholerae serotype O1 (strain ATCC 39315 / El Tor Inaba N16961), UniProt P0C6E9), sequence (P0C6E9 whole entry, one chain of several): as above

Oc1ccc2c(c1)O[C@H]1c3ccc(O)cc3OC[C@@H]21
Ki (Sialidase [1]): 3830 nM | inhibition [2]: Active | inhibition [3]: 91% | inhibition [4]: Active | IC50 (Sialidase [5]): 29.5 µM | Activity [6]: Dose-dependent effect | Activity [7]: Dose-dependent effect | IC50 (Sialidase [8]): 6.39 µM | inhibition [9]: Active | inhibition [10]: 9% | inhibition [11]: Active

CC(C)=CCc1cc2c(cc1O)OC[C@H]1c3ccc(O)cc3O[C@@H]21 [CALOPOCARPIN]
Ki (Sialidase [1]): 2090 nM | inhibition [2]: Active | inhibition [3]: 91% | Activity (Vibrio cholerae [12]): Active | Activity (Vibrio cholerae [13]): inactive | inhibition [4]: Active | IC50 (Sialidase [5]): 7.55 µM | Activity [7]: Dose-dependent effect | IC50 (Sialidase [8]): 1.57 µM | inhibition [9]: Active | inhibition [10]: 9% | inhibition [11]: Active

COc1ccc2c(c1CC=C(C)C)O[C@H]1c3cc(CC=C(C)C)c(O)cc3OC[C@@]21O [ERYSTAGALLIN A]
Ki (Sialidase [1]): 1800 nM | inhibition [2]: Active | inhibition [3]: 91% | inhibition [4]: Active | IC50 (Sialidase [5]): 27.7 µM | Activity [6]: Dose-dependent effect | Activity [7]: Dose-dependent effect | IC50 (Sialidase [8]): 2.04 µM | inhibition [9]: Active | inhibition [10]: 9% | inhibition [11]: Active

CC(C)=CCc1cc2c(cc1O)OC[C@H]1c3ccc4c(c3O[C@@H]21)CC(O)C(C)(C)O4 (stereo partly drawn) [ERYSUBIN D]
inhibition [2]: Active | Ki (Sialidase [14]): 15.2 µM | inhibition [3]: 91% | inhibition [15]: Active | IC50 (Sialidase [5]): 26.4 µM | Activity [6]: Dose-dependent effect | Activity [7]: Dose-dependent effect | IC50 (Sialidase [8]): 26.4 µM | inhibition [16]: Active | inhibition [9]: Active | inhibition [10]: 9%

CC(C)=CCc1cc2c(cc1O)OC[C@@]1(O)c3ccc4c(c3O[C@@H]21)C=CC(C)(C)O4 [ERYSUBIN E]
Ki (Sialidase [1]): 240 nM | inhibition [2]: Active | inhibition [3]: 91% | inhibition [4]: Active | IC50 (Sialidase [5]): 19.5 µM | Activity [6]: Dose-dependent effect | Activity [7]: Dose-dependent effect | IC50 (Sialidase [8]): 1.3 µM | inhibition [9]: Active | inhibition [10]: 9% | inhibition [11]: Active

COc1ccc2c(c1CC=C(C)C)O[C@H]1c3ccc(O)cc3OC[C@@]21O [ERYTHRABYSSIN I]
Ki (Sialidase [1]): 310 nM | inhibition [2]: Active | inhibition [3]: 91% | inhibition [4]: Active | IC50 (Sialidase [5]): 22 µM | Activity [6]: Dose-dependent effect | Activity [7]: Dose-dependent effect | IC50 (Sialidase [8]): 2.28 µM | inhibition [9]: Active | inhibition [10]: 9% | inhibition [11]: Active

CC1(C)Oc2ccc3c(c2CC1O)O[C@H]1c2ccc(O)cc2OC[C@@H]31 (stereo partly drawn) [ERYTHRIBYSSIN D]
inhibition [2]: Active | inhibition [3]: 91% | IC50 (Sialidase [5]): 46.2 µM | Activity [6]: Dose-dependent effect | Activity [7]: Dose-dependent effect | IC50 (Sialidase [8]): 77.1 µM | inhibition [9]: Active | inhibition [10]: 9%

CC(C)=CCc1c(O)ccc2c1O[C@H]1c3cc4c(cc3OC[C@@H]21)OC(C)(C)C(O)C4 (stereo partly drawn) [ERYTHRIBYSSIN L]
Ki (Sialidase [1]): 4130 nM | inhibition [2]: Active | inhibition [3]: 91% | inhibition [4]: Active | IC50 (Sialidase [5]): 27.1 µM | Activity [7]: Dose-dependent effect | IC50 (Sialidase [8]): 2.79 µM | inhibition [9]: Active | inhibition [10]: 9% | inhibition [11]: Active

CC1(C)Oc2ccc3c(c2CC1O)O[C@@H]1c2ccc(O)cc2OC[C@H]31 (stereo partly drawn) [ERYTHRIBYSSIN M]
inhibition [2]: Active | inhibition [3]: 91% | IC50 (Sialidase [5]): 77.7 µM | Activity [6]: Dose-dependent effect | Activity [7]: Dose-dependent effect | IC50 (Sialidase [8]): 205 µM | inhibition [9]: Active | inhibition [10]: 9%

CC(C)=CCc1c(O)ccc2c3c(oc12)-c1cc(C=O)c(O)cc1OC3 [ERYTHRIBYSSIN O]
Ki (Sialidase [1]): 1210 nM | inhibition [2]: Active | inhibition [3]: 91% | inhibition [4]: Active | IC50 (Sialidase [5]): 0.35 µM | Activity [6]: Dose-dependent effect | Activity [7]: Dose-dependent effect | IC50 (Sialidase [8]): 1.32 µM | inhibition [9]: Active | inhibition [10]: 9% | inhibition [11]: Active

COc1ccc2c3c(oc2c1CC=C(C)C)-c1ccc(O)cc1OC3 [ERYVARIN D]
Ki (Sialidase [1]): 2550 nM | IC50 (Sialidase [5]): 3.3 µM | Activity [6]: Dose-dependent effect | IC50 (Sialidase [8]): 2.09 µM

CC1(C)C=Cc2cc3c(cc2O1)O[C@H]1c2ccc(O)cc2OC[C@@H]31 [ISONEORAUTENOL]
Ki (Sialidase [1]): 11000 nM | inhibition [2]: Active | inhibition [3]: 91% | inhibition [4]: Active | IC50 (Sialidase [5]): 64.8 µM | Activity [6]: Dose-dependent effect | Activity [7]: Dose-dependent effect | IC50 (Sialidase [8]): 14.1 µM | inhibition [9]: Active | inhibition [10]: 9% | inhibition [11]: Active

CC1(C)C=Cc2cc3c(cc2O1)OC[C@H]1c2ccc(O)cc2O[C@@H]31 [NEORAUTENOL]
Ki (Sialidase [1]): 21700 nM | inhibition [2]: Active | inhibition [3]: 91% | inhibition [4]: Active | IC50 (Sialidase [5]): 53.1 µM | Activity [6]: Dose-dependent effect | Activity [7]: Dose-dependent effect | IC50 (Sialidase [8]): 19.8 µM | inhibition [9]: Active | inhibition [10]: 9% | inhibition [11]: Active

CC1(C)C=Cc2c(ccc3c2O[C@H]2c4ccc(O)cc4OC[C@@H]32)O1 [PHASEOLIN]
Ki (Sialidase [14]): 4.84 µM | IC50 (Sialidase [5]): 31.4 µM | Activity [6]: Dose-dependent effect | IC50 (Sialidase [8]): 33.6 µM

O=c1c(O)c(-c2ccc(O)c(O)c2)oc2cc(O)cc(O)c12 [QUERCETIN]
Activity [7]: Dose-dependent effect | IC50 (Sialidase [8]): 25.3 µM | inhibition [17]: 48.9% | inhibition [18]: 29.3%

CC(C)=CCc1cc2c(cc1O)O[C@H]1c3ccc(O)cc3OC[C@@H]21 [SOPHORAPTEROCARPAN A]
Ki (Sialidase [1]): 1780 nM | inhibition [2]: Active | inhibition [3]: 91% | inhibition [4]: Active | IC50 (Sialidase [5]): 11.6 µM | Activity [7]: Dose-dependent effect | IC50 (Sialidase [8]): 2.01 µM | inhibition [9]: Active | inhibition [10]: 9% | inhibition [11]: Active

— ChEMBL document CHEMBL1157932, “Prenylated pterocarpans as bacterial neuraminidase inhibitors” (Bioorg Med Chem, 2010)
